Source: PubChem
RGS4 pot = RGS4 potentiation or activation | B-score at 10 µM | AID 463111 | HEK293 M3R/inducible RGS4, carbachol calcium flux Fluo4; active compounds read low | hit rate 0.92% among 310,000;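 active means B-score of the integrated calcium signal more than 4 SD below the library mean, with starting fluorescence not abnormally high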;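 further: negative B-score means reduced calcium response which marks RGS4 activation or potentiation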
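Assay system: Inducible-RGS4 HEK293 cells carrying M3 receptor | Schedule: Compound preincubation 20 min at room temperature before agonist | Signal: Kinetic calcium fluorescence imaging with Fluo4-AM dye, 2 µM | Read-out basis: B score from integrated fluorescence ratio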
MrgX1 antag = antagonists of human MrgX1 receptor; Q96LB2; MRGX1-HEK293 calcium flux, Fluo-4, BAM8-22 antagonism; active compounds read low; B-score at 10 µM; hit rate 1.3% among 310,000;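 active means calcium-response B-score plate-corrected more than 3 library SD below zero, starting fluorescence within 5 deviations, no agonist response on first addition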;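 further: peak minus trough fluorescence over baseline after final BAM8-22 challenge near maximal dose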
Target sequence (Q96LB2 whole entry, looked up): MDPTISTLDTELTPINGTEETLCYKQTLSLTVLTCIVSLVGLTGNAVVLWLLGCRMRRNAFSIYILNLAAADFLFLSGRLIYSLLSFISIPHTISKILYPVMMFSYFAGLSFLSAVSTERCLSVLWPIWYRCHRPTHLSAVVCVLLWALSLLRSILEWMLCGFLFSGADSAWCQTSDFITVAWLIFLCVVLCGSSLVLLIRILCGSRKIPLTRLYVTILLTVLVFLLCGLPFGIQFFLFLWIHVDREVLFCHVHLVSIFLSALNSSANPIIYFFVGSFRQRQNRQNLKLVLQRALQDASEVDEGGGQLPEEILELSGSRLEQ
RGS4 block = human RGS4 inhibition. HEK293 M3R/RGS4 inducible, Fluo-4 calcium flux; active compounds read high; triggered by carbachol at its EC20. B-score at 10 µM. hit rate 0.45% among 310,000. AID 463165;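 active means B-score, a plate-corrected calcium signal, over three deviations above library mean, with baseline fluorescence within five deviations of library mean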;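 further: RGS4 expression induced by doxycycline in cells with stable M3 receptor; B-score is computed from the integrated fluorescence ratio over baseline after carbachol; higher B-score means a larger calcium signal and so more RGS4 inhibition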
Target sequence (P49798 whole entry, looked up): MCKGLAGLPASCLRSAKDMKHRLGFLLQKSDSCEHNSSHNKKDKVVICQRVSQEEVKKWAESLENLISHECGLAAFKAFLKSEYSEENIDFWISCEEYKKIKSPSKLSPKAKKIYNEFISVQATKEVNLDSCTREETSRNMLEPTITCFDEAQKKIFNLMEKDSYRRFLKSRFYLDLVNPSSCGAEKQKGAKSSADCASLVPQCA
MrgX1 agonist = activates human MrgX1 receptor signaling. hit rate 0.44% among 310,000. AID 588627. MrgX1-HEK293 cells, Fluo-4 calcium fluorescence, agonist mode; active compounds read high. Q96LB2. B-score at 10 µM;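 active means calcium response B-score plate-corrected fluorescence ratio at least 3 library SD, with starting fluorescence B-score inside 5 SD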
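Material: MrgX1-expressing HEK293 cells; input: 15,000 cells per well; doses: test compound given as first of three sequential additions; schedule: overnight plating before 1 h dye loading; technique: Fluo-4 NW calcium-flux fluorescence, kinetic read; evaluation: baseline-normalised fluorescence change ratio, B-scored; control set: plate-wise positive and negative controls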
MrgX1 allo act = allosterically activates human MrgX1 receptor signaling | hit rate 0.63% among 310,000 | MrgX1-HEK293, Fluo-4 calcium flux, FDSS; active compounds read high | Q96LB2 | B-score at 10 µM;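 active means plate-corrected calcium response at least 3 library SD above typical, normal starting fluorescence, not activating the receptor alone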;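 further: compound read alongside a low EC10 to EC30 dose of BAM8-22 agonist; peak minus trough fluorescence over baseline measured at the second addition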
RGS4 inh valid = RGS4 inhibitor validation | shares compounds with RGS4 block | HEK293 M3R/RGS4, carbachol calcium Fluo-4 fluorescence; carbachol added at its EC20; 0 = buffer wells, 100 = carbachol control | calcium response, % at 10 µM | hit rate 65% among 1,700 | AID 492999;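 active means duplicate-averaged calcium response above the buffer-only control mean plus 5 SD of those controls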;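 further: integrated fluorescence ratio F max minus min over baseline F0; higher response in RGS4-induced cells means RGS4 inhibition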
RGS4 uninduced = non-induced cell nonspecific activity of RGS4 inhibitors | hit rate 20% among 1,900 | HEK293 M3R non-induced, carbachol calcium Fluo-4; submaximal (EC20) carbachol stimulus; buffer wells 0%, carbachol control wells 100% | shares compounds with RGS4 block | activity (percent), % at 10 µM; call rule not given here;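 further: RGS4 induction absent so cells express M3R without RGS4; higher means more calcium signal and flags a non-specific hit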
M3R basal Ca ctr = second RGS4 inhibitor counter-screen in uninduced cells lacking carbachol; shares compounds with RGS4 block; HEK293 M3R/RGS4 non-induced, Fluo-4 calcium, no carbachol; normalised: buffer wells 0%, carbachol wells 100%; calcium response (agonist-mode artifact), % at 10 µM; hit rate 22% among 1,900;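 active means duplicate-averaged calcium rise in uninduced cells above buffer wells' mean plus 5 SD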
Hits are given with their value; - = inactive; . = no result given. This is a sample that favours compounds with a hit; in the whole collection about 3.5% have one here.

SMILES	RGS4 pot	MrgX1 antag	RGS4 block	MrgX1 agonist	MrgX1 allo act	RGS4 inh valid	RGS4 uninduced	M3R basal Ca ctr
COc1ccc(OC)c(NC(=O)c2sc3nc(Cc4ccccc4)cc(C(F)(F)F)c3c2N)c1	-	-	-	-	-	.	.	.
N#CC1=C2N=C(N)c3ccccc3N2C2=C(C(=O)CCC2)C1c1ccc(F)cc1 (stereo not drawn)	-	-	-	-	-	.	-	-
O=C(CCN1CCOCC1)c1ccc(Cl)cc1	-	-	12	-	-	17%	56%	25%
CC(=O)Nc1nnc(SCc2ccc(C(=O)Nc3ccccc3F)cc2)s1	-	-	-	-	-	.	.	.
Cc1cc(NC(=O)OC2CCCCC2)ccc1[N+](=O)[O-]	-	-	-	-	-	.	.	.
C=CCN(c1ccccc1)S(=O)(=O)c1cccc(C(=O)N2CC(C)CC(C)C2)c1 (stereo not drawn)	-	-	-	-	-	.	.	.
CC(=O)Nc1ccc(Nc2cc(C(C)C)nc3c(-c4ccccc4)c(C)nn23)cc1	-	-	7.2	-	-	41%	60%	-
OCC[C@H]1C[C@@H](O)[C@H](O)[C@]2(OCCc3ccccc32)O1	.	-	.	-	-	.	.	.
Cc1ccc(S(=O)(=O)N2CCN(C3CC4CCC3C4)CC2)cc1 (stereo not drawn)	-	-	-	-	-	.	.	.
O=C1CCCC(O)=C1C(C#Cc1ccccc1)C1=C(O)CCCC1=O	-	-	6.7	27	-	50%	-	11%
Cc1cc(Cl)ccc1OCC(=O)NNC(=O)c1ccco1	-	-	-	-	-	.	-	-
COc1ccc(S(=O)(=O)Nc2ccc(S(=O)(=O)Nc3ccc(F)cc3)cc2)cc1C	-	-	5	-	-	22%	-	-
O=C(O)CCCCCN1C(=O)/C(=C\c2ccc(-c3ccc(Cl)cc3)o2)SC1=S	-11	-	36	-	-	44%	-	48%
COc1cccc(Sc2cc(N3CCOCC3)nc(-c3ccccc3)n2)c1	-	-	8.8	-	-	34%	-	-
O=C(CN(Cc1ccccc1)S(=O)(=O)c1ccccc1)N/N=C/c1ccc2c(c1)OCO2	-	-	-	-	-	.	-	-
CCc1noc(C)c1C(=O)N(CCC(C)C)c1c(N)n(Cc2ccccc2)c(=O)[nH]c1=O	-	-	-	-	-	.	.	.
Cc1ccc(-c2ccnc3c(Br)c(C)nn23)cc1	-	-	-	-	-	-	-	-
O=S(=O)(Nc1ccc(N=Nc2ccc(O)c3ccccc23)cc1)c1ccccc1	-	-	4.7	-	-	5.5%	-	-
Nc1cccc(-c2csc(-n3ncc(C(=O)O)c3C(F)(F)F)n2)c1	-	-	-	-	-	.	.	.
COc1cc2[nH]c3c(N4CCC(C(N)=O)CC4)ncnc3c2cc1OC	-	-	5.7	-	-	-	-	-
NC(=O)CC(NC(=O)Cc1ccc(Br)cc1)c1ccc(NC2CCCC2)c([N+](=O)[O-])c1 (stereo not drawn)	-	-	-	-	-	-	-	-
O=S(=O)(Nc1ccc(O)c2ccccc12)c1cccs1	-	-	8.1	-	-	37%	-	-
COc1cccc(/C=C(/C(=O)OCC(=O)NC2CCCCCCC2)c2ccccc2)c1	-	-	5	-	-	-	-	7.0%
COCCCn1c(=O)c2sccc2n2c(CCCC(=O)NCc3ccc(F)cc3)nnc12	-	-	-	-	-	.	.	.
COc1ccc(S(=O)(=O)N(C)CC(=O)NCCN2CCOCC2)cc1C	-	-	-	-	-	.	.	.
COc1cc(OC)cc(-c2cc(N)n(S(=O)(=O)c3cccc4nsnc34)n2)c1	-	-	4.8	-	-	8.0%	-	-
Cc1cc2cc(C(c3nnnn3C(C)(C)C)N(Cc3ccco3)CC3CCCO3)c(=O)[nH]c2cc1C (stereo not drawn)	-	-	5.4	-	-	18%	-	-
S=c1[nH]nc(-c2ccncc2)n1/N=C/c1cn(-c2ccccc2)nc1-c1ccccc1	-	-	7.8	-	-	11.5%	41.0%	-
